Format in all cases: functional
For test [1], the system named is Neisseria gonorrhoeae. Description: Antimicrobial activity against […] Neisseria gonorrhoeae NGON 08-043 expressing beta-lactamase TEM-1, MLST type ST-7823 and MAST type ST-1288 by agar dilution method. A digest of the protocol:
(§1)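 Clinical PPNG isolates from one Tokyo hospital, collected 2000–2008 and flagged as penicillinase producers by nitrocefin test. MICs of penicillin, cefixime and ceftriaxone were determined by agar dilution per an earlier method. Isolates were typed by MLST and MAST. The bla gene was PCR-amplified (annealing at 60°C, 30 cycles) and sequenced to assign the TEM allele.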

The test system of test [2] is Neisseria gonorrhoeae. Briefly: Antimicrobial activity against […] Neisseria gonorrhoeae NGON 06-041 expressing beta-lactamase TEM-1, MLST type ST-1588 and MAST type ST-4012 by agar dilution method.
For test [3], the system named is Neisseria gonorrhoeae. Briefly: Antimicrobial activity against […] Neisseria gonorrhoeae NGON 04-025 expressing beta-lactamase TEM-135, MLST type ST-1597 and MAST type ST-1549 by agar dilution method. Background: In agar dilution the substance is mixed into plates at graded concentrations.
In test [4] the test system is Neisseria gonorrhoeae. Briefly: Antimicrobial activity against […] Neisseria gonorrhoeae NGON 08-003 expressing beta-lactamase TEM-135, MLST type ST-7823 and MAST type ST-4013 by agar dilution method. An outline of the steps:
as §1

For test [5], the system named is Neisseria gonorrhoeae. Description: Antimicrobial activity against […] Neisseria gonorrhoeae NGON 00-002 expressing beta-lactamase TEM-1, MLST type ST-1590 and MAST type ST-270 by agar dilution method. A digest of the protocol:
as §1

The test system of test [6] is Neisseria gonorrhoeae. Briefly: Antimicrobial activity against […] Neisseria gonorrhoeae NGON 00-027 expressing beta-lactamase TEM-1, MLST type ST-1921 and MAST type ST-1817 by agar dilution method. A digest of the protocol:
as §1

Test [7] deals with Neisseria gonorrhoeae. Description: Antimicrobial activity against […] Neisseria gonorrhoeae NGON 05-042 expressing beta-lactamase TEM-1, MLST type ST-1588 and MAST type ST-4012 by agar dilution method.
Test [8] has as its system Neisseria gonorrhoeae. Description: Antimicrobial activity against […] Neisseria gonorrhoeae NGON 08-046 expressing beta-lactamase TEM-1, MLST type ST-1584 and MAST type ST-1478 by agar dilution method.
For test [9], the system named is Neisseria gonorrhoeae. Description: Antimicrobial activity against […] Neisseria gonorrhoeae NGON 08-041 expressing beta-lactamase TEM-1, MLST type ST-1584 and MAST type ST-1478 by agar dilution method. A digest of the protocol:
as §1

The subject of test [10] is Neisseria gonorrhoeae. Briefly: Antimicrobial activity against […] Neisseria gonorrhoeae NGON 08-044 expressing beta-lactamase TEM-1, MLST type ST-7823 and MAST type ST-1288 by agar dilution method. A digest of the protocol: as §1

Values after ≈ are worked out from the molar mass of the structure shown.

With `C=CC1=C(C(=O)O)N2C(=O)[C@@H](NC(=O)/C(=N\OCC(=O)O)c3csc(N)n3)[C@H]2SC1` [CEFIXIME], the MIC is 0.064 µg/mL (≈ 0.141 µM) in test [1]; 0.25 µg/mL (≈ 0.551 µM) in test [2]; 0.004 µg/mL (≈ 0.00882 µM) in test [3]; 0.032 µg/mL (≈ 0.0706 µM) in test [4]; 0.032 µg/mL (≈ 0.0706 µM) in [5]; 0.008 µg/mL (≈ 0.0176 µM) in test [6]. Also, the MIC in [7] is 0.25 µg/mL (≈ 0.551 µM); in test [8] it was 0.25 µg/mL (≈ 0.551 µM); in test [9], 0.008 µg/mL (≈ 0.0176 µM); in test [10], 0.064 µg/mL (≈ 0.141 µM).
For `CO/N=C(\C(=O)N[C@@H]1C(=O)N2C(C(=O)O)=C(CSc3nc(=O)c(O)nn3C)CS[C@H]12)c1csc(N)n1` [CEFTRIAXONE], the MIC was 0.064 µg/mL (≈ 0.115 µM) in [1]; 0.032 µg/mL (≈ 0.0577 µM) in test [2]; no more than 0.004 µg/mL in [3]; 0.032 µg/mL (≈ 0.0577 µM) in test [4]; 0.016 µg/mL (≈ 0.0289 µM) in test [5]; 0.008 µg/mL (≈ 0.0144 µM) in test [6]. The minimal inhibitory concentration (MIC) is 0.064 µg/mL (≈ 0.115 µM) in [7], 0.032 µg/mL (≈ 0.0577 µM) in [8], 0.004 µg/mL (≈ 0.00721 µM) in test [9] and 0.064 µg/mL (≈ 0.115 µM) in [10].
For the compound `CC1(C)S[C@@H]2[C@H](NC(=O)Cc3ccccc3)C(=O)N2[C@H]1C(=O)O` [PENICILLIN G], the MIC in test [1] is greater than 64 µg/mL; in test [2] it was 32 µg/mL (≈ 95.7 µM); in test [3], greater than 64 µg/mL; in [4], greater than 64 µg/mL; in test [5], 16 µg/mL (≈ 47.8 µM); in test [6] it was greater than 64 µg/mL. The minimal inhibitory concentration (MIC) is 64 µg/mL (≈ 191 µM) in test [7], 64 µg/mL (≈ 191 µM) in [8], 64 µg/mL (≈ 191 µM) in test [9] and greater than 64 µg/mL in test [10].

A word on the MIC: it is the smallest concentration in the dilution series that meets the test's criterion for growth inhibition. Low readings indicate a more susceptible organism, high ones a less susceptible organism.

Values taken from ChEMBL document CHEMBL1275604, “Identification of TEM-135 beta-lactamase in penicillinase-producing Neisseria gonorrhoeae strains in Japan” (2010).
